These results are taken from ChEMBL document CHEMBL1629494, “New amino acid esters of salicylanilides active against MDR-TB and other microbes” (Eur J Med Chem, 2010).

Values after ≈ are worked out from the molar mass of the structure shown.

Series [1] has as its system Mycobacterium kansasii. The experiment in a line: Antimycobacterial activity against Mycobacterium kansasii. In kind it is functional.
The test system of series [2] is Trichophyton mentagrophytes. Description: Antifungal activity against Trichophyton mentagrophytes after 48 hrs by broth microdilution method. Format: functional. A general note: Broth dilution looks for growth in wells or tubes with falling amounts of substance.
A short description of series [3]: Lipophilicity, log P of the compound. Format: physicochemical. The settings on record: octanol/water.
In series [4] the test system is Mycobacterium avium. The experiment in a line: Antimycobacterial activity against multidrug-resistant Mycobacterium avium 330/88 after 21 days by micromethod. Format: functional. The settings on record: 330/88, 504 h. The gist of the method: (§1)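 Micromethod in Sula semisynthetic medium, with compounds added as DMSO solutions at 1000, 500, 250, 125, 62, 32, 16, 8, 4, 2, 1, 0.5, 0.25. Inoculum dilutions: H37Rv 10^-3; M. avium 330/88 10^-5; M. kansasii 235/80 10^-4; M. kansasii 6509/96 10^-5. Incubated at 37 °C, read at 14 and 21 days, and at 7 days for M. kansasii. MIC was the lowest concentration inhibiting growth.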

Series [5] has as its system Pichia kudriavzevii. The experiment in a line: Antifungal activity against Candida krusei E28 after 48 hrs by broth microdilution method. Format: functional. The settings on record: E28, 48 h.
In series [6] the test system is Mycobacterium avium. Description: Antimycobacterial activity against Mycobacterium avium. In kind it is functional.
Series [7] has as its system Mycobacterium kansasii. Description: Antimycobacterial activity against Mycobacterium kansasii 235/80 after 14 days by micromethod. In kind it is functional. To be noted: 235/80, 336 h. An outline of the steps: as §1
Series [8] relates to Nakaseomyces glabratus. Description: Antifungal activity against Candida glabrata 20/I after 48 hrs by broth microdilution method. In kind it is functional.
Series [9] relates to Pichia kudriavzevii. Description: Antifungal activity against Candida krusei E28 after 24 hrs by broth microdilution method. To be noted: E28, 24 h. Format: functional.
For series [10], the system named is Mycobacterium kansasii. The experiment in a line: Antimycobacterial activity against Mycobacterium kansasii 6509/96 after 7 days by micromethod. In kind it is functional. To be noted: 6509/96, 168 h. The gist of the method:
as §1

The subject of series [11] is Aspergillus fumigatus. Description: Antifungal activity against Aspergillus fumigatus 231 after 24 hrs by broth microdilution method. In kind it is functional. The settings on record: Aspergillus fumigatus, 231, 24 h.
Series [12] has as its system Lichtheimia corymbifera. Description: Antifungal activity against Absidia corymbifera 272 after 24 hrs by broth microdilution method. Format: functional. To be noted: Lichtheimia corymbifera, 272, 24 h.
For series [13], the system named is Mycobacterium tuberculosis. Description: Antimycobacterial activity against Mycobacterium tuberculosis H37Rv 331/88 after 14 days by micromethod. The settings on record: H37Rv 331/88, 336 h. Format: functional. The gist of the method: as §1
For series [14], the system named is Candida tropicalis. Description: Antifungal activity against Candida tropicalis 156 after 24 hrs by broth microdilution method. Format: functional. The settings on record: Candida tropicalis, 156, 24 h.
Series [15] deals with Mycobacterium kansasii. Description: Antimycobacterial activity against Mycobacterium kansasii 6509/96 after 14 days by micromethod. In kind it is functional. The settings on record: 6509/96, 336 h. The gist of the method:
as §1

The subject of series [16] is Mycobacterium tuberculosis. The experiment in a line: Antimycobacterial activity against Mycobacterium tuberculosis H37Rv 331/88 after 21 days by micromethod. To be noted: H37Rv 331/88, 504 h. Format: functional. The gist of the method: as §1
Series [17] relates to Mycobacterium avium. The experiment in a line: Antimycobacterial activity against multidrug-resistant Mycobacterium avium 330/88 after 14 days by micromethod. The settings on record: 330/88, 336 h. Format: functional. An outline of the steps:
as §1

For series [18], the system named is Trichosporon beigelii. Description: Antifungal activity against Trichosporon beigelii 1188 after 48 hrs by broth microdilution method. The settings on record: Trichosporon beigelii, 1188, 48 h. In kind it is functional.
Series [19] has as its system Mycobacterium kansasii. The experiment in a line: Antimycobacterial activity against Mycobacterium kansasii 6509/96 after 21 days by micromethod. To be noted: 6509/96, 504 h. In kind it is functional. An outline of the steps: as §1
The test system of series [20] is Mycobacterium kansasii. The experiment in a line: Antimycobacterial activity against Mycobacterium kansasii 235/80 after 7 days by micromethod. In kind it is functional. To be noted: 235/80, 168 h. An outline of the steps:
as §1

Series [21] concerns Trichophyton mentagrophytes. Description: Antifungal activity against Trichophyton mentagrophytes after 24 hrs by broth microdilution method. In kind it is functional.
The subject of series [22] is Mycobacterium tuberculosis. Description: Antimycobacterial activity against drug-sensitive Mycobacterium tuberculosis. In kind it is functional.
Series [23] has as its system Aspergillus fumigatus. The experiment in a line: Antifungal activity against Aspergillus fumigatus 231 after 48 hrs by broth microdilution method. Format: functional. The settings on record: Aspergillus fumigatus, 231, 48 h.
The subject of series [24] is Candida albicans. The experiment in a line: Antifungal activity against Candida albicans ATCC 44859 after 48 hrs by broth microdilution method. To be noted: ATCC 44859, 48 h. Format: functional.
For series [25], the system named is Trichosporon beigelii. The experiment in a line: Antifungal activity against Trichosporon beigelii 1188 after 24 hrs by broth microdilution method. In kind it is functional. The settings on record: Trichosporon beigelii, 1188, 24 h.
Series [26] concerns Candida albicans. The experiment in a line: Antifungal activity against Candida albicans ATCC 44859 after 24 hrs by broth microdilution method. Format: functional. The settings on record: ATCC 44859, 24 h.
The test system of series [27] is Lichtheimia corymbifera. Description: Antifungal activity against Absidia corymbifera 272 after 48 hrs by broth microdilution method. In kind it is functional. The settings on record: Lichtheimia corymbifera, 272, 48 h.
In series [28] the test system is Candida tropicalis. Description: Antifungal activity against Candida tropicalis 156 after 48 hrs by broth microdilution method. Format: functional. The settings on record: Candida tropicalis, 156, 48 h.
The subject of series [29] is Nakaseomyces glabratus. The experiment in a line: Antifungal activity against Candida glabrata 20/I after 24 hrs by broth microdilution method. Format: functional.
Series [30] relates to Mycobacterium kansasii. The experiment in a line: Antimycobacterial activity against Mycobacterium kansasii 235/80 after 21 days by micromethod. In kind it is functional. To be noted: 235/80, 504 h. The gist of the method: as §1
Series [31] can be described thus: Selectivity index, ratio of IC50 for human PBMC to MIC for Mycobacterium tuberculosis H37Rv 331/88 after 14 days. In kind it is functional. An outline of the steps:
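SI = PBMC IC50 (MTT cytotoxicity) divided by the MIC against the named M. tuberculosis strain. MIC taken after 14 days of incubation at 37 °C by the micromethod.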

Series [32] relates to PBMC. Description: Cytotoxicity against human PBMC after 24 hrs by MTT assay. In kind it is cell-based. An outline of the steps: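 Human peripheral blood mononuclear cells in RPMI-1640 with 10% fetal calf serum, 2 mM L-glutamine and gentamicin, 37 °C, 5% CO2. Seeded at 1.5–2.0 × 10⁵ cells/well. After 24 h, treated overnight in serum-free medium. Viability by MTT (2 mg/mL, 4 h); formazan dissolved in DMSO; OD540 minus OD620. Cytotoxicity % = [1 − OD treated/OD control] × 100; IC50 from dose-response curves. Four parallels, two independent experiments.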

The term MIC denotes the least concentration at which growth counts as inhibited. Lower therefore signals a more susceptible organism. For orientation: logP means the decadic logarithm of the partition coefficient of the neutral form, usually between octanol and water. Low values mean lower lipophilicity, high ones higher lipophilicity. The term IC50 denotes the concentration that inhibits the measured activity by half.

As for `CC(=O)N[C@@H](Cc1ccccc1)C(=O)Oc1ccc(Cl)cc1C(=O)Nc1ccc(Br)cc1`, the MIC in [1] was 1 µM (≈ 0.516 µg/mL); in [2], above 125 µM; in series [4], 8 µM (≈ 4.13 µg/mL); in series [5], above 125 µM; in [6], 1 µM (≈ 0.516 µg/mL); in series [7] it was 4 µM (≈ 2.06 µg/mL). Besides, the MIC in series [8] is above 125 µM; in series [9] it was 125 µM (≈ 64.5 µg/mL); in series [10] it was 4 µM (≈ 2.06 µg/mL); in [11], 125 µM (≈ 64.5 µg/mL); in series [12], 125 µM (≈ 64.5 µg/mL); in series [13] it was 2 µM (≈ 1.03 µg/mL). For the same compound, the MIC in [14] was above 125 µM; in series [15], 4 µM (≈ 2.06 µg/mL); in series [16] it was 2 µM (≈ 1.03 µg/mL); in series [17], 4 µM (≈ 2.06 µg/mL); in series [18] it was above 125 µM; in [19], 8 µM (≈ 4.13 µg/mL). For the same compound, the MIC was 4 µM (≈ 2.06 µg/mL) in series [20]; above 125 µM in series [21]; 1 µM (≈ 0.516 µg/mL) in series [22]; above 125 µM in series [23]; above 125 µM in series [24]; 125 µM (≈ 64.5 µg/mL) in series [25]. The MIC in series [26] was 125 µM (≈ 64.5 µg/mL); in [27], above 125 µM; in [28] it was above 125 µM; in [29], above 125 µM; in series [30] it was 4 µM (≈ 2.06 µg/mL). Moreover, the logP in [3] stood at 4.83.
Turning to `CC(=O)N[C@@H](Cc1ccccc1)C(=O)Oc1ccc(Cl)cc1C(=O)Nc1ccc(Cl)c(Cl)c1`, the MIC in series [1] is 1 µM (≈ 0.506 µg/mL); in [4], 8 µM (≈ 4.05 µg/mL); in series [6] it was 1 µM (≈ 0.506 µg/mL); in [7] it was 2 µM (≈ 1.01 µg/mL); in [10] it was 1 µM (≈ 0.506 µg/mL); in [13], 0.5 µM (≈ 0.253 µg/mL). Moreover, the MIC in series [15] stood at 2 µM (≈ 1.01 µg/mL); in [16], 1 µM (≈ 0.506 µg/mL); in [17] it was 8 µM (≈ 4.05 µg/mL); in [19], 4 µM (≈ 2.02 µg/mL); in [20] it was 1 µM (≈ 0.506 µg/mL); in [22], 1 µM (≈ 0.506 µg/mL). The compound also showed an MIC in series [30] of 4 µM (≈ 2.02 µg/mL). Moreover, the logP in [3] is 5.12. Moreover, the “Selectivity Index” value in series [31] came out at 88. The same compound had an IC50 in [32] of 44 µM.
